As a reminder, the inhibition is the change of the read-out against control, counted positive when it falls.

Series [1] is described as follows: Toxicity against new Zealand rabbit blood assessed as hemolysis after 60 mins. The series is classed as tissue-based, Oryctolagus cuniculus. Conditions: read-out: HD50. The procedure, abridged:
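Erythrocytes washed three times in PBS (pH 7.4) and diluted to a 10% suspension. Compounds were dissolved in DMSO, then diluted with PBS to 2.5–250 µg/mL. Suspension was added, and samples were stirred and incubated 60 min at 37 °C with periodic stirring. After centrifugation at 3000 rpm for 5 min, supernatant A540 was read. Haemolysis % was calculated relative to distilled water (100%).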

For series [2], the target named is T1, Prostaglandin G/H synthase 2 (Homo sapiens) (UniProt P35354).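 Also: recombinant human COX2 made in Sf9 insect cells, read-out is reactive oxygen species formed on arachidonic acid stimulation, measured after 30 min.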
T1 sequence (whole entry): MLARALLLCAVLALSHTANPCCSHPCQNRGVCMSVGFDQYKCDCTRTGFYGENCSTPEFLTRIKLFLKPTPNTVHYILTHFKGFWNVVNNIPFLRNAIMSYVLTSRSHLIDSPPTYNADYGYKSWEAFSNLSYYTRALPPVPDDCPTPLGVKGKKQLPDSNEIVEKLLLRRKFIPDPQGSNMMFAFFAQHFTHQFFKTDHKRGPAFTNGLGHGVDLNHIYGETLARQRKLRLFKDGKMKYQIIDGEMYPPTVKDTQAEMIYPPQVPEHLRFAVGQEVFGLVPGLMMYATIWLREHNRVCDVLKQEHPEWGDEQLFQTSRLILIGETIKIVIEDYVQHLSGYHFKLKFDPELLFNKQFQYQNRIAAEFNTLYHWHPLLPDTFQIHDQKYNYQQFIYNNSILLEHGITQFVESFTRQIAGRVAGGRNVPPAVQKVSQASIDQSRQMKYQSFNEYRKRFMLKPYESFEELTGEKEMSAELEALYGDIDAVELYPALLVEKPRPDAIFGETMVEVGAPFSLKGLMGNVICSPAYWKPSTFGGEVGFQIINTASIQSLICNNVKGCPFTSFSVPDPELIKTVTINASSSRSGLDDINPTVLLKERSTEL
Conditions: Spodoptera frugiperda; Sf9; at 10 µM.

As for `CNC(=O)[C@]12CC[C@](C)(C(=O)OC)C[C@H]1C1=CC[C@@H]3[C@@]4(C)C[C@H](O)[C@H](O[C@@H]5OC[C@@H](O[C@@H]6O[C@H](CO)[C@@H](O)[C@H](O)[C@H]6O)[C@H](O)[C@H]5O)[C@@](C)(CO)[C@@H]4CC[C@@]3(C)[C@]1(C)CC2`, the HC50 at 1 h in series [1] is 276 µM.

In the case of `COC(=O)[C@H](NC(=O)[C@]12CC[C@](C)(C(=O)OC)C[C@H]1C1=CC[C@@H]3[C@@]4(C)C[C@H](O)[C@H](O[C@@H]5OC[C@@H](O[C@@H]6O[C@H](CO)[C@@H](O)[C@H](O)[C@H]6O)[C@H](O)[C@H]5O)[C@@](C)(CO)[C@@H]4CC[C@@]3(C)[C@]1(C)CC2)C(C)C`, the HC50 at 1 h in series [1] is over 266 µM.

For `COC(=O)[C@@]1(C)CC[C@]2(C(=O)N3CCNCC3)CC[C@]3(C)C(=CC[C@@H]4[C@@]5(C)C[C@H](O)[C@H](O[C@@H]6OC[C@@H](O[C@@H]7O[C@H](CO)[C@@H](O)[C@H](O)[C@H]7O)[C@H](O)[C@H]6O)[C@@](C)(CO)[C@@H]5CC[C@]43C)[C@@H]2C1`, in series [2], the inhibition amounted to 4.6%. With `COC(=O)[C@@]1(C)CC[C@]2(C(=O)NCCCc3ccccc3)CC[C@]3(C)C(=CC[C@@H]4[C@@]5(C)C[C@H](O)[C@H](O[C@@H]6OC[C@@H](O[C@@H]7O[C@H](CO)[C@@H](O)[C@H](O)[C@H]7O)[C@H](O)[C@H]6O)[C@@](C)(CO)[C@@H]5CC[C@]43C)[C@@H]2C1`, the HC50 at 1 h in series [1] is under 2.6 µM. As for `COC(=O)[C@@]1(C)CC[C@]2(C(=O)NCc3ccc(OC)cc3)CC[C@]3(C)C(=CC[C@@H]4[C@@]5(C)C[C@H](O)[C@H](O[C@@H]6OC[C@@H](O[C@@H]7O[C@H](CO)[C@@H](O)[C@H](O)[C@H]7O)[C@H](O)[C@H]6O)[C@@](C)(CO)[C@@H]5CC[C@]43C)[C@@H]2C1`, in series [1], the HC50 at 1 h is 12.7 µM. The inhibition in series [2] was 56.8%. On to `COC(=O)[C@@H](C)NC(=O)[C@]12CC[C@](C)(C(=O)OC)C[C@H]1C1=CC[C@@H]3[C@@]4(C)C[C@H](O)[C@H](O[C@@H]5OC[C@@H](O[C@@H]6O[C@H](CO)[C@@H](O)[C@H](O)[C@H]6O)[C@H](O)[C@H]5O)[C@@](C)(CO)[C@@H]4CC[C@@]3(C)[C@]1(C)CC2`, for which, in series [1], the HC50 at 1 h was over 274 µM. For the molecule `COC(=O)[C@@]1(C)CC[C@]2(C(=O)NCc3ccc(Cl)cc3)CC[C@]3(C)C(=CC[C@@H]4[C@@]5(C)C[C@H](O)[C@H](O[C@@H]6OC[C@@H](O[C@@H]7O[C@H](CO)[C@@H](O)[C@H](O)[C@H]7O)[C@H](O)[C@H]6O)[C@@](C)(CO)[C@@H]5CC[C@]43C)[C@@H]2C1`, the HC50 at 1 h in series [1] is under 2.6 µM. In series [2], the inhibition was 126%. With `CCCCNC(=O)[C@]12CC[C@](C)(C(=O)OC)C[C@H]1C1=CC[C@@H]3[C@@]4(C)C[C@H](O)[C@H](O[C@@H]5OC[C@@H](O[C@@H]6O[C@H](CO)[C@@H](O)[C@H](O)[C@H]6O)[C@H](O)[C@H]5O)[C@@](C)(CO)[C@@H]4CC[C@@]3(C)[C@]1(C)CC2`, the HC50 at 1 h in series [1] was 15.8 µM. On to `COC(=O)[C@@]1(C)CC[C@]2(C(=O)N(C(=O)NC3CCCCC3)C3CCCCC3)CC[C@]3(C)C(=CC[C@@H]4[C@@]5(C)C[C@H](O)[C@H](O[C@@H]6OC[C@@H](O[C@@H]7O[C@H](CO)[C@@H](O)[C@H](O)[C@H]7O)[C@H](O)[C@H]6O)[C@@](C)(CO)[C@@H]5CC[C@]43C)[C@@H]2C1`, for which the HC50 at 1 h in series [1] is under 2.4 µM. Also, the inhibition in series [2] worked out at 75%.

Regarding `COC(=O)[C@@]1(C)CC[C@]2(C(=O)NCc3ccccc3)CC[C@]3(C)C(=CC[C@@H]4[C@@]5(C)C[C@H](O)[C@H](O[C@@H]6OC[C@@H](O[C@@H]7O[C@H](CO)[C@@H](O)[C@H](O)[C@H]7O)[C@H](O)[C@H]6O)[C@@](C)(CO)[C@@H]5CC[C@]43C)[C@@H]2C1`, the HC50 at 1 h in series [1] amounted to 136 µM. The inhibition in series [2] is 26.9%.

Consider `COC(=O)[C@@]1(C)CC[C@]2(C(=O)On3nnc4ccccc43)CC[C@]3(C)C(=CC[C@@H]4[C@@]5(C)C[C@H](O)[C@H](O[C@@H]6OC[C@@H](O[C@@H]7O[C@H](CO)[C@@H](O)[C@H](O)[C@H]7O)[C@H](O)[C@H]6O)[C@@](C)(CO)[C@@H]5CC[C@]43C)[C@@H]2C1`, for which the HC50 at 1 h in series [1] worked out at 55.2 µM. For the molecule `COC(=O)[C@@]1(C)CC[C@]2(C(=O)NCCc3ccccc3)CC[C@]3(C)C(=CC[C@@H]4[C@@]5(C)C[C@H](O)[C@H](O[C@@H]6OC[C@@H](O[C@@H]7O[C@H](CO)[C@@H](O)[C@H](O)[C@H]7O)[C@H](O)[C@H]6O)[C@@](C)(CO)[C@@H]5CC[C@]43C)[C@@H]2C1`, the HC50 at 1 h in series [1] came out at 21.3 µM. Besides, in series [2], the inhibition was determined as 94.7%.

As for `COC(=O)[C@@]1(C)CC[C@]2(C(=O)NCCO)CC[C@]3(C)C(=CC[C@@H]4[C@@]5(C)C[C@H](O)[C@H](O[C@@H]6OC[C@@H](O[C@@H]7O[C@H](CO)[C@@H](O)[C@H](O)[C@H]7O)[C@H](O)[C@H]6O)[C@@](C)(CO)[C@@H]5CC[C@]43C)[C@@H]2C1`, in series [1], the HC50 at 1 h is over 287 µM.

As for `COC(=O)[C@@]1(C)CC[C@]2(C(=O)NCc3ccc(OC)c(OC)c3)CC[C@]3(C)C(=CC[C@@H]4[C@@]5(C)C[C@H](O)[C@H](O[C@@H]6OC[C@@H](O[C@@H]7O[C@H](CO)[C@@H](O)[C@H](O)[C@H]7O)[C@H](O)[C@H]6O)[C@@](C)(CO)[C@@H]5CC[C@]43C)[C@@H]2C1`, the HC50 at 1 h in series [1] stood at 215 µM. The inhibition in series [2] stood at 19.4%. `COC(=O)[C@@H](Cc1c[nH]c2ccccc12)NC(=O)[C@]12CC[C@](C)(C(=O)OC)C[C@H]1C1=CC[C@@H]3[C@@]4(C)C[C@H](O)[C@H](O[C@@H]5OC[C@@H](O[C@@H]6O[C@H](CO)[C@@H](O)[C@H](O)[C@H]6O)[C@H](O)[C@H]5O)[C@@](C)(CO)[C@@H]4CC[C@@]3(C)[C@]1(C)CC2`: the HC50 at 1 h in series [1] was over 243 µM. Also, the inhibition in series [2] was 47.7%. As for `CCCNC(=O)[C@]12CC[C@](C)(C(=O)OC)C[C@H]1C1=CC[C@@H]3[C@@]4(C)C[C@H](O)[C@H](O[C@@H]5OC[C@@H](O[C@@H]6O[C@H](CO)[C@@H](O)[C@H](O)[C@H]6O)[C@H](O)[C@H]5O)[C@@](C)(CO)[C@@H]4CC[C@@]3(C)[C@]1(C)CC2`, the HC50 at 1 h in series [1] came out at 191 µM. Turning to `COC(=O)[C@@]1(C)CC[C@]2(C(=O)NCc3ccccc3Cl)CC[C@]3(C)C(=CC[C@@H]4[C@@]5(C)C[C@H](O)[C@H](O[C@@H]6OC[C@@H](O[C@@H]7O[C@H](CO)[C@@H](O)[C@H](O)[C@H]7O)[C@H](O)[C@H]6O)[C@@](C)(CO)[C@@H]5CC[C@]43C)[C@@H]2C1`, the HC50 at 1 h in series [1] was found to be 42.8 µM. In series [2], the inhibition stood at 82.9%. `COC(=O)[C@@H](Cc1ccccc1)NC(=O)[C@]12CC[C@](C)(C(=O)OC)C[C@H]1C1=CC[C@@H]3[C@@]4(C)C[C@H](O)[C@H](O[C@@H]5OC[C@@H](O[C@@H]6O[C@H](CO)[C@@H](O)[C@H](O)[C@H]6O)[C@H](O)[C@H]5O)[C@@](C)(CO)[C@@H]4CC[C@@]3(C)[C@]1(C)CC2`: the HC50 at 1 h in series [1] is 204 µM. Same read-out and setting: for `COC(=O)[C@@H](CCSC)NC(=O)[C@]12CC[C@](C)(C(=O)OC)C[C@H]1C1=CC[C@@H]3[C@@]4(C)C[C@H](O)[C@H](O[C@@H]5OC[C@@H](O[C@@H]6O[C@H](CO)[C@@H](O)[C@H](O)[C@H]6O)[C@H](O)[C@H]5O)[C@@](C)(CO)[C@@H]4CC[C@@]3(C)[C@]1(C)CC2` the value was 203 µM. Take `COC(=O)[C@@]1(C)CC[C@]2(C(=O)NCc3ccc(F)cc3)CC[C@]3(C)C(=CC[C@@H]4[C@@]5(C)C[C@H](O)[C@H](O[C@@H]6OC[C@@H](O[C@@H]7O[C@H](CO)[C@@H](O)[C@H](O)[C@H]7O)[C@H](O)[C@H]6O)[C@@](C)(CO)[C@@H]5CC[C@]43C)[C@@H]2C1`: in series [1], the HC50 at 1 h stood at 94.5 µM. Moreover, the inhibition in series [2] came out at 58.1%.

For `COC(=O)[C@@]1(C)CC[C@]2(C(=O)O)CC[C@]3(C)C(=CC[C@@H]4[C@@]5(C)C[C@H](O)[C@H](O[C@@H]6OC[C@@H](O[C@@H]7O[C@H](CO)[C@@H](O)[C@H](O)[C@H]7O)[C@H](O)[C@H]6O)[C@@](C)(CO)[C@@H]5CC[C@]43C)[C@@H]2C1`, the HC50 at 1 h in series [1] stood at 186 µM. Moreover, the inhibition in series [2] was 21.7%.

For the origin of these results see ChEMBL document CHEMBL1138252, “Synthesis, in vitro inhibitory activity towards COX-2 and haemolytic activity of derivatives of esculentoside A” (Bioorg Med Chem Lett, 2007).
